Published values gathered from unrelated publications.
Each line is one published result; the experiments were not run side by side.
Cell line: MIA PaCa-2
Observed: cell growth or viability

Structure (SMILES)	technique	time	endpoint	value
Cc1cc(=O)oc2cc(OCCCCSC#N)ccc12	SRB	–	GI50	6.3 µM
Cc1sc2c(c1C)C(c1ccc(Cl)cc1)=N[C@@H](CC(=O)NCCCCNC(=O)COc1cccc3c1C(=O)N(C1CCC(=O)NC1=O)C3=O)c1nnc(C)n1-2 (some centres unmarked)	CCK-8	72 h	IC50	> 10 µM
CCOc1ccc2[nH]cc(C(=O)C(C#N)=Cc3cn(C)c4ccccc34)c2c1	MTT	48 h	IC50	1.35 µM
N#CSCc1cc(=O)oc2cc(O)ccc12	SRB	–	GI50	5.3 µM
O=C1C(Cl)=C(NCCN2CCOCC2)C(=O)c2ccccc21	MTT	–	IC50	19.7 µM
COc1ccc2c(C(=O)C(C#N)=Cc3cn(C)c4ccccc34)c[nH]c2c1	MTT	48 h	IC50	> 40 µM
CNC(=O)c1ccccc1Nc1cc(Nc2ccc(N3CCOCC3)cc2OC)ncc1C(F)(F)F	MTT	48 h	IC50	1.77 µM
CC1=CC(=O)C(C(C)C)=CC1=O	SRB	48 h	IC50	33.2 µM
CC(=O)N1CCC(Nc2cc(C(=O)NC[C@H](O)CN3CCc4ccccc4C3)ncn2)CC1	CCK-8	72 h	IC50	> 100 µM
CCCOc1ccc2[nH]cc(C(=O)C(C#N)=Cc3cn(CC)c4ccccc34)c2c1	MTT	48 h	IC50	5.3 µM
O=C1C(Cl)=C(NCCCN2CCCCC2)C(=O)c2ccccc21	MTT	–	IC50	4.75 µM
